Measured values reported in ChEMBL document CHEMBL4715693, “Synthesis and antiviral properties of novel indole-based thiosemicarbazides and 4-thiazolidinones” (Bioorg Med Chem, 2016).

tested on: Felid alphaherpesvirus 1; assay: Antiviral activity against Feline herpesvirus infected in cat CRFK cells assessed as reduction in virus-induced cytopathic effect incubated for 3 to 6 days by light microscopic analysis; format: functional, organism-based; details: Felid alphaherpesvirus 1, CRFK

SMILES	EC50 [µM]
Nc1nc2c(ncn2COC(CO)CO)c(=O)[nH]1 [GANCICLOVIR]	7.4

tested on: Coxsackievirus B4; assay: Antiviral activity against Human coxsackievirus B4 infected in African green monkey Vero cells assessed as reduction in virus-induced cytopathic effect incubated for 3 to 6 days by light microscopic analysis; format: functional, organism-based; details: Enterovirus B
Method in brief: (§1)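 CPE reduction assay: virus and serial compound dilutions added together to subconfluent HeLa (vesicular stomatitis, Coxsackie B4, respiratory syncytial) or Vero (Coxsackie B4, Sindbis, Punta Toro) cultures. Incubated 3–6 days at 37 °C. […] Mean ± SEM of three independent tests.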

SMILES	EC50 [µM]
NC(=O)c1ncn([C@@H]2O[C@H](CO)[C@@H](O)[C@H]2O)n1 [RIBAVIRIN]	> 250

tested on: Feline coronavirus; assay: Antiviral activity against Feline coronavirus infected in cat CRFK cells assessed as reduction in virus-induced cytopathic effect incubated for 3 to 6 days by light microscopic analysis; format: functional, organism-based; details: Alphacoronavirus 1, CRFK

SMILES	EC50 [µM]
Nc1nc2c(ncn2COC(CO)CO)c(=O)[nH]1 [GANCICLOVIR]	> 100

tested on: MT4; assay: Cytotoxicity against human MT4 cells assessed as reduction in cell viability incubated for 3 to 6 days by MTS assay; format: cell-based; details: time 3-6 day
Method in brief: (§2)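 CRFK or MT4 cells were exposed to serial compound dilutions alongside the antiviral assays for 3–6 days at 37 °C.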

SMILES	CC50 [µg/mL]
Cc1cn([C@H]2C[C@H](N=[N+]=[N-])[C@@H](CO)O2)c(=O)[nH]c1=O [ZIDOVUDINE]	> 25

tested on: Influenza A virus; assay: Antiviral activity against influenza A virus infected in dog MDCK cells assessed as reduction in virus-induced cytopathic effect incubated for 3 to 6 days by light microscopic analysis; format: functional, organism-based; details: mdck
Method in brief: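 MDCK cells, subconfluent, received influenza A or B virus together with serial compound dilutions. Incubated 3–6 days at 35 °C.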

SMILES	EC50 [µM]
NC(=O)c1ncn([C@@H]2O[C@H](CO)[C@@H](O)[C@H]2O)n1 [RIBAVIRIN]	8.9

tested on: Human respirovirus 3; assay: Antiviral activity against Human parainfluenza virus 3 infected in African green monkey Vero cells assessed as reduction in virus-induced cytopathic effect incubated for 3 to 6 days by light microscopic analysis; format: functional, organism-based; details: Human respirovirus 3, Vero

SMILES	EC50 [µM]
NC(=O)c1ncn([C@@H]2O[C@H](CO)[C@@H](O)[C@H]2O)n1 [RIBAVIRIN]	> 250

tested on: Coxsackievirus B4; assay: Antiviral activity against Human coxsackievirus B4 infected in human HeLa cells assessed as reduction in virus-induced cytopathic effect incubated for 3 to 6 days by light microscopic analysis; format: functional, organism-based; details: Enterovirus B; method in brief: as §1

SMILES	EC50 [µM]
NC(=O)c1ncn([C@@H]2O[C@H](CO)[C@@H](O)[C@H]2O)n1 [RIBAVIRIN]	61

tested on: Vaccinia virus; assay: Antiviral activity against Vaccinia virus infected in human HEL cells assessed as reduction in virus-induced cytopathic effect incubated for 3 to 6 days by light microscopic analysis; format: functional, organism-based; details: Orthopoxvirus vaccinia

SMILES	EC50 [µM]
O=c1[nH]c(=O)n([C@H]2C[C@H](O)[C@@H](CO)O2)cc1/C=C/Br [BRIVUDINE]	22
Nc1nc2c(ncn2COC(CO)CO)c(=O)[nH]1 [GANCICLOVIR]	> 100

tested on: not listed separately; assay: Cytotoxicity against African green monkey Vero cells assessed as changes in cell morphology incubated for 3 to 6 days by light microscopy; format: cell-based; details: chlorocebus sabaeus, time 3-6 day
Method in brief: (§3)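 Uninfected subconfluent cells (Vero or HeLa, as named) exposed to serial compound dilutions in parallel with the CPE assays, 37 °C, 3–6 days. Cell morphology examined by light microscopy; MCC = minimal concentration causing microscopically detectable changes in morphology.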

SMILES	MCC [µM]
NC(=O)c1ncn([C@@H]2O[C@H](CO)[C@@H](O)[C@H]2O)n1 [RIBAVIRIN]	> 250

tested on: Respiratory syncytial virus; assay: Antiviral activity against Respiratory syncytial virus infected in human HeLa cells assessed as reduction in virus-induced cytopathic effect incubated for 3 to 6 days by light microscopic analysis; format: functional, organism-based; details: not given; method in brief: as §1

SMILES	EC50 [µM]
NC(=O)c1ncn([C@@H]2O[C@H](CO)[C@@H](O)[C@H]2O)n1 [RIBAVIRIN]	15

tested on: not listed separately; assay: Cytotoxicity against human HEL cells assessed as changes in cell morphology incubated for 3 to 6 days by light microscopy; format: cell-based; details: time 3-6 day
Method in brief: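 Human embryonic lung fibroblasts incubated with serial compound dilutions alongside the antiviral assays, 37 °C, 3–6 days. Morphology inspected by light microscopy; minimal cytotoxic concentration taken as lowest concentration giving minimal morphological change.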

SMILES	MCC [µM]
Nc1nc2c(ncn2COC(CO)CO)c(=O)[nH]1 [GANCICLOVIR]	> 100
NC(=O)c1ncn([C@@H]2O[C@H](CO)[C@@H](O)[C@H]2O)n1 [RIBAVIRIN]	> 250

tested on: Mammalian orthoreovirus 1; assay: Antiviral activity against Mammalian orthoreovirus 1 infected in African green monkey Vero cells assessed as reduction in virus-induced cytopathic effect incubated for 3 to 6 days by light microscopic analysis; format: functional, organism-based; details: Mammalian orthoreovirus 1, Vero

SMILES	EC50 [µM]
NC(=O)c1ncn([C@@H]2O[C@H](CO)[C@@H](O)[C@H]2O)n1 [RIBAVIRIN]	> 250

tested on: not listed separately; assay: Cytotoxicity against cat CRFK cells assessed as reduction in cell viability incubated for 3 to 6 days by MTS assay; format: cell-based, Felis catus; details: CRFK cells, time 3-6 day, read-out: CC50; method in brief: as §2

SMILES	CC50 [µM]
Nc1nc2c(ncn2COC(CO)CO)c(=O)[nH]1 [GANCICLOVIR]	> 100

tested on: not listed separately; assay: Cytotoxicity against human HeLa cells assessed as changes in cell morphology incubated for 3 to 6 days by light microscopic analysis; format: cell-based; details: time 3-6 day; method in brief: as §3

SMILES	MCC [µM]
NC(=O)c1ncn([C@@H]2O[C@H](CO)[C@@H](O)[C@H]2O)n1 [RIBAVIRIN]	> 250
